Screening data (PubChem BioAssay)
PGE2 EP2 inh – human EP2 receptor antagonists, primary screen, TR-FRET cAMP, C6 glioma cells; AID 1422, 2008; Prostaglandin E2 receptor EP2 subtype (Homo sapiens), P43116; C6 glioma cells expressing human EP2; cells stimulated with saturating PGE2; actives 0.52% (n = 260,000); inhibition, % at 25 µM;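 active = percent inhibition above 40 after rounding to a whole number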;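 also: rat C6 glioma host cells with rolipram phosphodiesterase inhibitor present; the protocol text gives 20 µM as final concentration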
TbHK1 inh – Trypanosoma brucei hexokinase 1 inhibitors, primary screen, biochemical, G6PDH-coupled NADH absorbance, MLSCN library | actives 0.11% (n = 220,000) | recombinant TbHK1, G6PDH-coupled NADH A340 | hexokinase 1 [Trypanosoma brucei] | AID 1430, 2008 | inhibition, % at 10 µM;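 active = inhibition of 50% or more in the single-dose primary screen; inactive = inhibition below 50%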
PHOSPHO1 inh – PubChem AID 1565 | Phosphoethanolamine/phosphocholine phosphatase (Homo sapiens), Q8TCT1 | recombinant PHOSPHO1, absorbance phosphatase assay | inhibition, % at 13.3 µM | actives 1.1% (n = 290,000); in the data active = inhibition above about 60%
EP2 modulator – EP2 receptor modulators, cAMP readout, primary screen, cell-based, HTRF cAMP, PGE2 stimulation; Prostaglandin E2 receptor EP2 subtype (Homo sapiens), P43116; EP2-expressing cells, cAMP HTRF FRET, PGE2 co-stimulation; induction, % at 25 µM; actives 0.83% (n = 260,000); AID 940, 2007;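 active = compounds whose cAMP rise, as percent of the full-agonist control response, exceeds 60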;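 also: rat C6 glioma line stably carrying human EP2 under a CMV promoter; the protocol text gives 20 µM as final concentration; 100% = response of wells given 1 µM PGE2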
HKDC1 inhibitor – HKDC1 hexokinase inhibitors, primary screen, biochemical, fluorescence, uHTS; inhibition, % at 20 µM; actives 0.16% (n = 340,000); Q2TB90; recombinant HKDC1, G6PDH/diaphorase resazurin coupled fluorescence; AID 493160, 2011;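 active = inhibition above about 35% when tested at 20 µM, limit read from the data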;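 also: plate controls were DMSO wells with enzyme for no effect and DMSO wells lacking enzyme for full effect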
Target sequence (Q2TB90 whole entry, looked up): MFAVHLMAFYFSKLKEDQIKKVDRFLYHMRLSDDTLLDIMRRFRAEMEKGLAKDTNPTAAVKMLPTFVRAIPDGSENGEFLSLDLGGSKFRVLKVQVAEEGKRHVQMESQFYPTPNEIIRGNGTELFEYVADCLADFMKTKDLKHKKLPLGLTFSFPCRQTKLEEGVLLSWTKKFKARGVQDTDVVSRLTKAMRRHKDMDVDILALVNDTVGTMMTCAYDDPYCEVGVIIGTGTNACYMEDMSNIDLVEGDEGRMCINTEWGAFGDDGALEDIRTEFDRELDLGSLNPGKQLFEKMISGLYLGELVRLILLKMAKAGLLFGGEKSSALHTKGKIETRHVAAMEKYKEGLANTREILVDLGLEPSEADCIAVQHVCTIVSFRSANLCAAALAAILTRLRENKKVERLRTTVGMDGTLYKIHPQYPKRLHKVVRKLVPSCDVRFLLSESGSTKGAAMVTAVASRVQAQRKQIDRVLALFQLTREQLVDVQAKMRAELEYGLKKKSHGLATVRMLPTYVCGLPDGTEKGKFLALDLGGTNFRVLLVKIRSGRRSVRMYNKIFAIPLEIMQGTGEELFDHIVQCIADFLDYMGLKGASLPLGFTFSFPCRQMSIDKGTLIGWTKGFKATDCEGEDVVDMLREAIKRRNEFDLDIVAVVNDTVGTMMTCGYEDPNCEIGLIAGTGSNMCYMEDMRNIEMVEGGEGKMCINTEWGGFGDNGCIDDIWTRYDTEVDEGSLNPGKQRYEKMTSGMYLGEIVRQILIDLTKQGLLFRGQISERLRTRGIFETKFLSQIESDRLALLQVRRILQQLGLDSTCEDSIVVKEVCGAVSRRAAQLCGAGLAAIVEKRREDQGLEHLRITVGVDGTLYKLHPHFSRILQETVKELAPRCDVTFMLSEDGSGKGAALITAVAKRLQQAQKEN
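Test system: HK5 enzyme. Quantity: 5 µg/mL HK5 final. Reagent: glucose and ATP substrates. Schedule: 90 min reaction incubation at room temperature, dark. Technique: resazurin-to-resorufin fluorescence via G6PDH and diaphorase coupling, 525/613 nm. Control set: DMSO wells with and without enzyme mix.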
PfGluPho inh – PfG6PD enzyme inhibitors, primary screen, biochemical, fluorescence intensity, uHTS. glucose-6-phosphate dehydrogenase-6-phosphogluconolactonase (Plasmodium falciparum 3D7). inhibition, % at 20 µM. actives 0.78% (n = 350,000). PfGluPho enzyme, NADPH resazurin-diaphorase fluorescence. AID 504690, 2011;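 active = inhibition reaching at least a set limit at 20 µM in the primary screen, cut at about 59% in these data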;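 also: 0% = DMSO wells with substrate and 100% = DMSO wells lacking glucose-6-phosphate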
PfGluPho conf – PfG6PD inhibitors, hit retest, confirmation, biochemical, fluorescence intensity, single concentration. inhibition, % at 20 µM. shares compounds with PfGluPho inh. actives 34% (n = 2,400). recombinant PfGluPho, NADPH-diaphorase-resazurin fluorescence;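 active = inhibition of at least 50% at 20 µM in any single replicate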;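 also: 0% = DMSO with substrate and 100% = DMSO lacking glucose-6-phosphate substrate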
Active calls of the source: *; . = not tested or not shown. Hits are enriched below; roughly 2.5% of the tested compounds scored in any of these assays.

SMILES | PGE2 EP2 inh | TbHK1 inh | PHOSPHO1 inh | EP2 modulator | HKDC1 inhibitor | PfGluPho inh | PfGluPho conf
S=c1nc(Cc2ccccc2)[nH]c2ccccc12 | . | . | -38 | . | 0 | -11 | .
COc1cc(Cl)c(S(=O)(=O)N2CCCC2)cc1Cl | 5 | -8 | 8 | -9 | -5 | -7 | .
C=CCn1c(N2CCC(C(=O)NCCCN3CCCC3=O)CC2)nc2ccccc21 | . | . | . | -11 | . | . | .
COc1ccc(C(=O)N2CCC(C(=O)NC3CCCCCC3)CC2)cc1 | 9 | . | . | 23 | . | . | .
Cc1ccc(OCCn2cc(/C=C3\C(=O)NN(c4ccccc4)C3=O)c3ccccc32)cc1 | 7 | 3 | -21 | 16 | 8 | 65* | 33
Cc1ccc2c(c1)cc(C)c1nnc(SCC(=O)N3CCCC3)n12 | 8 | . | . | -6 | . | . | .
CC(=NNC(=S)Nc1ccc(C)cc1)c1ccccn1 | . | . | . | . | -39 | 29 | .
N#CC1=C(N)Oc2n[nH]c(-c3cccs3)c2C1c1ccncc1 (stereo not given) | 7 | -1 | 16 | -6 | 0 | 2 | .
CC(NC(=O)c1ccco1)c1nc(-c2ccc(C(C)(C)C)cc2)no1 (stereo not given) | . | . | 39 | . | 0 | 66* | 4
CC(C)c1ccccc1OCCNC(=S)NC(=O)c1cccnc1 | 15 | -2 | 26 | 45 | 1 | 67* | 21
CCN1C(=O)C(c2ccc(F)cc2)C2(CCN(C(=O)c3ccco3)CC2)C1=O (stereo not given) | . | . | . | -12 | . | . | .
COc1ccc(F)cc1S(=O)(=O)Nc1ccc(C)cc1 | 3 | 4 | -1 | -26 | -6 | 63* | 37
COc1ccc(NCc2cc3cc(OC)ccc3[nH]c2=O)cc1 | 22 | -15 | 16 | -78 | 5 | 73* | 26
COc1ccc(C2(O)CN(c3ccccc3)C3=[N+]2CCS3)cc1OC (stereo not given) | 9 | 0 | 36 | 17 | -6 | -1 | .
CCc1oc(C(=O)O)cc1CN(CC)CC | 4 | -5 | -2 | 16 | 4 | -4 | .
CC1CCCCC1N1CCNCC1 (stereo not given) | 12 | . | . | -10 | . | . | .
Cc1ccc2cc(CN(Cc3nnnn3C3CCCCC3)CC3CCCO3)c(=O)[nH]c2c1 (stereo not given) | 10 | -9 | 7 | 39 | 5 | 19 | .
COc1cc(Cl)ccc1NC(=O)COc1ccccc1C(=O)N1CCN(c2ccc(O)cc2)CC1 | . | 4 | 18 | -1 | -2 | 68* | 42
O=C1c2ccccc2C(Nc2ccc3c(c2)OCO3)N1Cc1ccc2c(c1)OCO2 (stereo not given) | 11 | 3 | -12 | -1 | 7 | 60* | 44
COc1cc2[nH]c(Cl)c([N+](=O)[O-])c2cc1OC | 9 | -38 | -12 | 14 | 11 | 104* | 21
Cc1ccccc1C(=O)Nc1cccc(NC(=O)c2ccc3c(c2)OCO3)c1 | 13 | . | . | -76 | . | . | .
CN(C)CC(C)(C)CNC(=O)c1cccnc1Nc1cccc(C(F)(F)F)c1 | 12 | . | . | -103 | . | . | .
CC1CCc2[nH]c3ccc(C(=O)N(C)CC(=O)Nc4ccccc4Br)cc3c2C1 (stereo not given) | . | . | . | . | 11 | 90* | 47
COCCCNC(=O)C1CCN(S(=O)(=O)c2ccc(OC)c(C)c2)CC1 | 16 | . | . | -15 | . | . | .
CN(Cc1ccco1)S(=O)(=O)c1nnc(NC(=O)c2cccc(Cl)c2)s1 | . | . | 41 | . | 0 | 86* | 44
